This is an account of results in ChEMBL document CHEMBL2057097, “Synthesis and biological evaluation of rebeccamycin analogues modified at the imide moiety” (Bioorg Med Chem Lett, 2012).

One data set deals with NCI-H460. The data set is described as follows: Cytotoxicity against human NCI-H460 cells after 72 hrs by sulforhodamine B assay. The class given is functional, cell-based. To be noted: NCI-H460, 72 h. The procedure, abridged:
(§1)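 Cells seeded (A2780 2000, H460 1500, GLC-4 1500 per well), incubated 24 h at 37 °C, 5% CO₂. Compounds from DMSO diluted in saline, tested over 0.001 to 10 range. 24 h exposure, two PBS washes, then 72 h in drug-free medium. Viability by SRB; IC50 from survival-versus-concentration curve against untreated control.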
(In general: The SRB assay estimates cell density from bound dye.)

For data set [1], the system named is A2780. As to the kind of experiment: Cytotoxicity against human A2780 cells after 72 hrs by sulforhodamine B assay. The class given is functional, cell-based. Particulars: A2780, 72 h. A digest of the protocol: as §1
The nature of data set [2]: Cytotoxicity against human GLC4 cells after 72 hrs by sulforhodamine B assay. The class given is functional, cell-based. To be noted: GLC4, 72 h. A digest of the protocol: as §1
Another data set relates to Mus musculus. The data set is described as follows: Toxicity in athymic Harlan mouse xenografted with human A2780 cells assessed as mortality at 90 mg/kg, iv administered Q4D for 4 weeks. The class given is organism-based. Also noted: dose 90 mg/kg, route intravenous. To be noted: in vivo, 672 h. The procedure, abridged:
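Female athymic nude mice (6–8 weeks old, five per group) received 10 × 10⁶ A2780 cells s.c. in the right flank, suspended in 0.9% NaCl. Dosing began at tumours of about 50 mm³. The drug was dissolved in sterile water for injection, diluted in saline just before use, and given i.v. q4dx4 (twice weekly) at 10 ml/kg. Read-out was deaths out of total mice.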
Background: In xenograft studies the graft and the host belong to different species.

Data set [3] has as its system A2780. As to the kind of experiment: Ratio of IC50 for edotecarin to compound IC50 for human A2780 cells after 72 hrs by sulforhodamine B assay. Format: functional.
The test system of data set [4] is A2780. The data set is described as follows: Antitumor activity against human A2780 cells xenografted in athymic harlan mouse assessed as tumor volume inhibition at 90 mg/kg, […] Q4D for 4 weeks. The class given is functional. To be noted: A2780, 672 h. A digest of the protocol:
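Female athymic nude mice, 6–8 weeks old, five per group, implanted s.c. in right flank with A2780 cells (10 × 10⁶ cells/flank in 0.2 ml 0.9% NaCl). Treatment began at tumours approximately 50 mm³. Compound dissolved in sterile water, diluted in saline, given i.v. q4dx4 at 10 ml/kg. Calliper length/width; TV = width² × length/2. TVI versus controls at nadir of treated group; deaths recorded.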

One may read the IC50 as the point on the concentration scale where inhibition reaches its midpoint. As a reminder, the inhibition in vivo is how much of the control response was suppressed.

For `COCC(COC)NN1C(=O)c2c(c3c4ccc(O)cc4n([C@@H]4O[C@H](CO)[C@@H](O)[C@H](O)[C@H]4O)c3c3[nH]c4cc(O)ccc4c23)C1=O`, the IC50 in the data set with NCI-H460 is greater than 125 nM; in the data set with A2780 [1], 12.7 nM; in data set [2], 3.8 nM.
As to `O=C1c2c(c3c4ccc(O)cc4n([C@@H]4O[C@H](CO)[C@@H](O)[C@H](O)[C@H]4O)c3c3[nH]c4cc(O)ccc4c23)C(=O)N1NC1COCOC1`, the IC50 in the data set with NCI-H460 was greater than 250 nM; with A2780 [1], 0.7 nM; in data set [2], 0.7 nM. Also, the Activity entry in the data set on Mus musculus is on record as “Non-toxic”. The “Ratio IC50” value in the data set with A2780 [3] turned out to be 10. Moreover, in the data set with A2780 [4], the inhibition in vivo at 90 mg/kg was determined as 99.7%.
For `O=C1c2c(c3c4ccc(O)cc4n([C@@H]4O[C@H](CO)[C@@H](O)[C@H](O)[C@H]4O)c3c3[nH]c4cc(O)ccc4c23)C(=O)N1N1CCOCC1`, the IC50 with NCI-H460 is greater than 1000 nM; with A2780 [1], 54 nM; in data set [2], 90 nM.
As for `O=C1c2c(c3c4ccc(O)cc4n([C@@H]4O[C@H](CO)[C@@H](O)[C@H](O)[C@H]4O)c3c3[nH]c4cc(O)ccc4c23)C(=O)N1NCC1COCO1` (some centres not stated), the figures for the IC50 (with NCI-H460; with A2780 [1]; in data set [2]) were greater than 1000 nM, 1.7 nM and 0.8 nM, respectively. For the same compound, the “Ratio IC50” value with A2780 [3] was determined as 3.
In the case of `O=C1c2c(c3c4ccc(O)cc4n([C@@H]4O[C@H](CO)[C@@H](O)[C@H](O)[C@H]4O)c3c3[nH]c4cc(O)ccc4c23)C(=O)N1NC1C(O)CCCC1O` (some centres not stated), the concentration for half-maximal inhibition (IC50) in the data set with NCI-H460 is greater than 250 nM; in the data set with A2780 [1], 90 nM; in data set [2], 101 nM.
On to `CC[C@@]1(O)C(=O)OCc2c1cc1n(c2=O)Cc2cc3ccccc3nc2-1` [CAMPTOTHECIN], for which the results for the IC50 (in the data set on NCI-H460; with A2780 [1]; in data set [2]) were 5 nM, 7 nM and 10 nM, respectively.
Take `O=C1c2c(c3c4ccc(O)cc4n([C@@H]4O[C@H](CO)[C@@H](O)[C@H](O)[C@H]4O)c3c3[nH]c4cc(O)ccc4c23)C(=O)N1NC(CO)CO` [EDOTECARIN]: the IC50 in the data set with NCI-H460 was determined as 193 nM; in the data set with A2780 [1], 6.5 nM; in data set [2], 0.8 nM. Besides, the Activity entry with Mus musculus is on record as “Non-toxic”. For the same compound, the inhibition in vivo at 90 mg/kg in the data set with A2780 [4] was determined as 99.8%.
